The source of these data is ChEMBL document CHEMBL1667725, “Tuberatolides, potent FXR antagonists from the Korean marine tunicate Botryllus tuberatus” (J Nat Prod, 2011).

The structures appear in SMILES notation. Activity calls are given as the source filed them. The calls are words filed in the database; no cut-off is given here.

In one test the target is T1, Bile acid receptor (Homo sapiens, UniProt Q96RI1).
T1 sequence (Q96RI1 whole entry): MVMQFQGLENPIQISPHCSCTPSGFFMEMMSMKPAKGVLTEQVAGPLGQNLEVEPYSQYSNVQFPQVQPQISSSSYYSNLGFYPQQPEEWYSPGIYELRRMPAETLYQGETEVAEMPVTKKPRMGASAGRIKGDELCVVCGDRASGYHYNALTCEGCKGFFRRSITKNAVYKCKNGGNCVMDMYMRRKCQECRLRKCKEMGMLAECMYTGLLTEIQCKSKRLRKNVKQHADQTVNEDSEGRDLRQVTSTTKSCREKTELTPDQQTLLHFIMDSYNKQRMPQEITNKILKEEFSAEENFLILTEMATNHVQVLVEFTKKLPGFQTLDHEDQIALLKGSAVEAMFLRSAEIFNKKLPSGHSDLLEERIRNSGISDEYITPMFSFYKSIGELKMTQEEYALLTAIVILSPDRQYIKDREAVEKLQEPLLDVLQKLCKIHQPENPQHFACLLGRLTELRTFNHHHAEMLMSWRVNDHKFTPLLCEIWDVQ
In words: Antagonist activity at human FXR expressed in CV-1 cells assessed as inhibition of CDCA-induced transactivation after 24 hrs by luciferase reporter gene assay. The format is functional, cell-based.
Settings: not given
A digest of the protocol: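 CV-1 cells in DMEM with 10% resin-charcoal-stripped FBS, 24 h at 37 °C, 5% CO2, then transiently co-transfected with pCMX-hFXR, CMXβ-GAL and Tk(EcRE)6-LUC. After 24 h, compounds were co-treated with 50 µM CDCA; harvest at 24 h. Luciferase normalized to β-galactosidase. Transfections in triplicate; experiments repeated more than three times.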
On the technique in general: In a reporter assay the amount or activity of a reporter protein is the signal.
On to `CC(C)=CCCC1=C[C@@H](C/C(C)=C/CC[C@]2(C)C=Cc3cc(O)cc(C)c3O2)OC1=O` [2'-EPI-TUBERATOLIDE B], for which the IC50 (commonly the concentration that gives 50% inhibition) worked out at 2.5 µM.

On to `CC(C)=CCC/C(=C/CC/C(C)=C/CC[C@]1(C)C=Cc2cc(O)cc(C)c2O1)C(=O)O` [(R)-SARGACHROMENOL], for which the 50% inhibitory concentration (IC50) worked out at 9 µM.

For the compound `CC(C)=CCC/C(=C/CC/C(C)=C/CC[C@@]1(C)C=Cc2cc(O)cc(C)c2O1)C(=O)O` [(S)-SARGACHROMENOL], the IC50 was found to be 17 µM.

As to `CC(=O)CC/C=C(\C)C[C@@H]1C=C(CCC=C(C)C)C(=O)O1` [TUBERATOLIDE A], the concentration for half-maximal inhibition (IC50) was found to be 3.9 µM.

Regarding `CC(C)=CCCC1=C[C@@H](C/C(C)=C/CC[C@@]2(C)C=Cc3cc(O)cc(C)c3O2)OC1=O` [TUBERATOLIDE B], the IC50 was found to be 1.5 µM.

Take `CC(C)=CCCC1=C[C@@H](C/C(C)=C/CC/C(C)=C/CC2=CC(=O)C=C(C)C2=O)OC1=O` [YEZOQUINOLIDE]: the concentration for half-maximal inhibition (IC50) was 5.9 µM.

The target in a further test is T2, Bile acid receptor (Homo sapiens) (UniProt Q96RI1).
T2 sequence (whole entry): T1 sequence (Q96RI1 whole entry)
In words: Binding affinity to human FXR ligand binding domain cell free system assessed as release of co-activator peptide SRC-1 after 1 hr by surface plasmon resonance method.
Settings: not given
In short, it runs like this: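 BIAcore SPR: hFXR LBD (4 µM) preincubated 1 h with compound plus 50 µM CDCA, then injected over a sensor chip bearing immobilized SRC-1 co-activator peptide; co-activator peptide binding to the LBD monitored.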
Turning to `CC(C)=CCCC1=C[C@@H](C/C(C)=C/CC[C@]2(C)C=Cc3cc(O)cc(C)c3O2)OC1=O` [2'-EPI-TUBERATOLIDE B], the outcome was Active.

As for `CC(C)=CCC/C(=C/CC/C(C)=C/CC[C@]1(C)C=Cc2cc(O)cc(C)c2O1)C(=O)O` [(R)-SARGACHROMENOL], the result was Active.

As to `CC(C)=CCC/C(=C/CC/C(C)=C/CC[C@@]1(C)C=Cc2cc(O)cc(C)c2O1)C(=O)O` [(S)-SARGACHROMENOL], the outcome was Active.

Take `CC(=O)CC/C=C(\C)C[C@@H]1C=C(CCC=C(C)C)C(=O)O1` [TUBERATOLIDE A]: the outcome was Active.

Turning to `CC(C)=CCCC1=C[C@@H](C/C(C)=C/CC[C@@]2(C)C=Cc3cc(O)cc(C)c3O2)OC1=O` [TUBERATOLIDE B], the outcome was Active.

Consider `CC(C)=CCCC1=C[C@@H](C/C(C)=C/CC/C(C)=C/CC2=CC(=O)C=C(C)C2=O)OC1=O` [YEZOQUINOLIDE], for which the outcome was Active.

Test system in a further test: not listed separately
In words: Cytotoxicity against african green monkey CV1 cells by MTT assay. The format is cell-based. As to conditions: Chlorocebus aethiops, CV-1. In short, it runs like this:
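CV-1 cells, viability read by MTT; each experiment repeated more than three times.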
(In general: Tetrazolium dyes change colour on reduction, which living cells bring about.)
Turning to `CC(C)=CCCC1=C[C@@H](C/C(C)=C/CC[C@]2(C)C=Cc3cc(O)cc(C)c3O2)OC1=O` [2'-EPI-TUBERATOLIDE B], the IC50 came out at 30 µM.

`CC(C)=CCC/C(=C/CC/C(C)=C/CC[C@]1(C)C=Cc2cc(O)cc(C)c2O1)C(=O)O` [(R)-SARGACHROMENOL] registered an IC50 of 45 µM.

The compound `CC(C)=CCC/C(=C/CC/C(C)=C/CC[C@@]1(C)C=Cc2cc(O)cc(C)c2O1)C(=O)O` [(S)-SARGACHROMENOL] registered a concentration for half-maximal inhibition (IC50) of 56 µM.

The compound `CC(=O)CC/C=C(\C)C[C@@H]1C=C(CCC=C(C)C)C(=O)O1` [TUBERATOLIDE A] gave an IC50 above 100 µM.

The compound `CC(C)=CCCC1=C[C@@H](C/C(C)=C/CC[C@@]2(C)C=Cc3cc(O)cc(C)c3O2)OC1=O` [TUBERATOLIDE B] returned an IC50 of 31 µM.

Regarding `CC(C)=CCCC1=C[C@@H](C/C(C)=C/CC/C(C)=C/CC2=CC(=O)C=C(C)C2=O)OC1=O` [YEZOQUINOLIDE], half-maximal inhibition (IC50) required 50 µM.

In the next test the target is T3, Glucocorticoid receptor (Homo sapiens) (UniProt P04150).
T3 sequence (whole entry): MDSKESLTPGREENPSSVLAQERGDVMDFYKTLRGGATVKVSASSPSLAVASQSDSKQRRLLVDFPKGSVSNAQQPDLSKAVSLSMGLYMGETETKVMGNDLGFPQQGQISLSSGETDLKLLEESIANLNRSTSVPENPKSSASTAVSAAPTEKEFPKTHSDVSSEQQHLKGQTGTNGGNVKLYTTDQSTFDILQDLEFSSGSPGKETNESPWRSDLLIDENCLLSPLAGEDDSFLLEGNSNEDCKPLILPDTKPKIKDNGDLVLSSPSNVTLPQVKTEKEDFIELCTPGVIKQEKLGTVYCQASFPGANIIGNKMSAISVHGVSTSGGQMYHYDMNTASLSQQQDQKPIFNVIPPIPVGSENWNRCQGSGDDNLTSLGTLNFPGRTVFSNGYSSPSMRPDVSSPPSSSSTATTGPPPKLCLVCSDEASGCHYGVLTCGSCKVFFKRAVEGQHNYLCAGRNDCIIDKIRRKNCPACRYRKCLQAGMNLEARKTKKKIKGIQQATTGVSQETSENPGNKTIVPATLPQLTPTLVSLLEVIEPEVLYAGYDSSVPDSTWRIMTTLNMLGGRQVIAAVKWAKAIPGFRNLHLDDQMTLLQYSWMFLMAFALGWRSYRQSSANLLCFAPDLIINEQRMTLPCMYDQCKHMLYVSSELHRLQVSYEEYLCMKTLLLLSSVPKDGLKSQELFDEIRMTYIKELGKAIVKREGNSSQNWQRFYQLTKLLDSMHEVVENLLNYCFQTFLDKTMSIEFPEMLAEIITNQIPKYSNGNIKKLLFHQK
In words: Effect on human Gal4-fused GR at 10 uM by luciferase reporter gene assay.
Settings: not given
`CC(C)=CCCC1=C[C@@H](C/C(C)=C/CC[C@]2(C)C=Cc3cc(O)cc(C)c3O2)OC1=O` [2'-EPI-TUBERATOLIDE B]: the result was inactive.

For `CC(C)=CCC/C(=C/CC/C(C)=C/CC[C@]1(C)C=Cc2cc(O)cc(C)c2O1)C(=O)O` [(R)-SARGACHROMENOL], the result was inactive.

As to `CC(C)=CCC/C(=C/CC/C(C)=C/CC[C@@]1(C)C=Cc2cc(O)cc(C)c2O1)C(=O)O` [(S)-SARGACHROMENOL], the result was inactive.

For the compound `CC(=O)CC/C=C(\C)C[C@@H]1C=C(CCC=C(C)C)C(=O)O1` [TUBERATOLIDE A], the outcome was inactive.

For `CC(C)=CCCC1=C[C@@H](C/C(C)=C/CC[C@@]2(C)C=Cc3cc(O)cc(C)c3O2)OC1=O` [TUBERATOLIDE B], the outcome was inactive.

Take `CC(C)=CCCC1=C[C@@H](C/C(C)=C/CC/C(C)=C/CC2=CC(=O)C=C(C)C2=O)OC1=O` [YEZOQUINOLIDE]: the outcome was inactive.

Another test concerns the target T4, Progesterone receptor (Homo sapiens) (UniProt P06401).
T4 sequence (whole entry): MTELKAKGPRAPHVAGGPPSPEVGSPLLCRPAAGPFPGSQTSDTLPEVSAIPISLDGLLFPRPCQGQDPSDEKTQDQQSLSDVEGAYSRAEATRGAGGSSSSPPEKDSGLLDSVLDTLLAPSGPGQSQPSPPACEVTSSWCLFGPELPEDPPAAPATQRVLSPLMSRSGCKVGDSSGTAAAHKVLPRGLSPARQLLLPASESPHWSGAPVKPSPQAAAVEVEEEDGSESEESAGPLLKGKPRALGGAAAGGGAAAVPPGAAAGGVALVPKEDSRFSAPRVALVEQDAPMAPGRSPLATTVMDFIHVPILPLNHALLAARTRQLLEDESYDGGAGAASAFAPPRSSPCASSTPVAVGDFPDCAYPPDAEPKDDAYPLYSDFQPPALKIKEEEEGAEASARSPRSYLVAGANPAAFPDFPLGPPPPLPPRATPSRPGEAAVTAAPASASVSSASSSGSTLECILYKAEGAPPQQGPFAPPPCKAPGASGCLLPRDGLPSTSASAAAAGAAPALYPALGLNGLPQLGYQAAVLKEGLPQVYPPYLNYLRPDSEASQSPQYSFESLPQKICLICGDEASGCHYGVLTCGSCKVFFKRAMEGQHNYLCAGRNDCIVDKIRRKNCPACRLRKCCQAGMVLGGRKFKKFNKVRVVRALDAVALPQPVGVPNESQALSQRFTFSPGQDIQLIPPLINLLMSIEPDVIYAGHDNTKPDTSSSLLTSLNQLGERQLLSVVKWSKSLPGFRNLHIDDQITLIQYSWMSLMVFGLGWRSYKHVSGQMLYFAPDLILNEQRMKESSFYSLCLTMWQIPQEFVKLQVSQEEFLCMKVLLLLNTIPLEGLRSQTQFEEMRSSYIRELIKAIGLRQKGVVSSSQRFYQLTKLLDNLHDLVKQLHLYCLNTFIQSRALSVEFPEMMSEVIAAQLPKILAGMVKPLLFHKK
In words: Effect on human Gal4-fused PR at 10 uM by luciferase reporter gene assay.
Settings: not given
On to `CC(C)=CCCC1=C[C@@H](C/C(C)=C/CC[C@]2(C)C=Cc3cc(O)cc(C)c3O2)OC1=O` [2'-EPI-TUBERATOLIDE B], for which the outcome was inactive.

For `CC(C)=CCC/C(=C/CC/C(C)=C/CC[C@]1(C)C=Cc2cc(O)cc(C)c2O1)C(=O)O` [(R)-SARGACHROMENOL], the outcome was inactive.

Consider `CC(C)=CCC/C(=C/CC/C(C)=C/CC[C@@]1(C)C=Cc2cc(O)cc(C)c2O1)C(=O)O` [(S)-SARGACHROMENOL], for which the result was inactive.

Take `CC(=O)CC/C=C(\C)C[C@@H]1C=C(CCC=C(C)C)C(=O)O1` [TUBERATOLIDE A]: the result was inactive.

In the case of `CC(C)=CCCC1=C[C@@H](C/C(C)=C/CC[C@@]2(C)C=Cc3cc(O)cc(C)c3O2)OC1=O` [TUBERATOLIDE B], the result was inactive.

Turning to `CC(C)=CCCC1=C[C@@H](C/C(C)=C/CC/C(C)=C/CC2=CC(=O)C=C(C)C2=O)OC1=O` [YEZOQUINOLIDE], the result was inactive.
